pEC50, pIC50: −log10 of the molar value.
Experiments:
[1] = test system: HeLa; experiment: Growth inhibition of HeLa cells after 72 hrs by MTT assay; type: functional, cell-based; settings: Homo sapiens
In short: (§1)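 Tumor lines grown as monolayers in DMEM with 10% FBS, 2 mM L-glutamine and penicillin. Freshly diluted compounds added, solvent tested at matching concentrations; after 72 h growth measured by MTT. IC50 obtained by linear regression of concentrations bracketing 50% growth; mean of three separate experiments.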

[2] = test system: Coxsackievirus B4; experiment: Antiviral activity against coxsackie B4 virus in HeLa cells assessed as reduction of virus plaque formation after 7 days; type: functional, organism-based; settings: Enterovirus B, 168 h
[3] = test system: L1210; experiment: Growth inhibition of mouse L1210 cells after 72 hrs by MTT assay; type: functional, cell-based; settings: L1210, 72 h
[4] = test system: Human respirovirus 3; experiment: Antiviral activity against parainfluenza 3 virus in Vero cells assessed as reduction of virus plaque formation after 7 days; type: functional, organism-based; settings: Human respirovirus 3, Vero, 168 h
[5] = test system: MIA PaCa-2; experiment: Growth inhibition of MiaPaCa2 cells after 72 hrs by MTT assay; type: functional, cell-based; settings: Homo sapiens, MIA PaCa-2, 72 h; in short: as §1
[6] = test system: MCF7; experiment: Growth inhibition of MCF7 cells after 72 hrs by MTT assay; type: functional, cell-based; settings: Homo sapiens, MCF7, 72 h; in short: as §1
[7] = test system: Punta Toro virus; experiment: Antiviral activity against Punta Toro virus in Vero cells assessed as reduction of virus plaque formation after 7 days; type: functional, organism-based; settings: 168 h
[8] = test system: Human alphaherpesvirus 3; experiment: Antiviral activity against thymidine kinase expressing Varicella-Zoster virus OKA assessed as reduction of plaque formation; type: functional, organism-based; settings: Human alphaherpesvirus 3, OKA
[9] = test system: HEp-2; experiment: Growth inhibition of Hep2 cells after 72 hrs by MTT assay; type: functional, cell-based; settings: Homo sapiens, HEp-2, 72 h; in short: as §1
[10] = Cytotoxicity against HEL cells assessed as cell morphology after 7 days; type: cell-based; settings: human
In short: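 Uninfected confluent HEL cultures exposed to compounds; MCC recorded as lowest concentration producing a microscopically detectable alteration of normal cell morphology at day 7.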

[11] = test system: Human alphaherpesvirus 3; experiment: Antiviral activity against thymidine kinase deficient Varicella-Zoster virus 07/1 assessed as reduction of plaque formation; type: functional, organism-based; settings: Human alphaherpesvirus 3, 07/1
In short: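 Plaque reduction assay in HEL cells against TK+ (OKA) and TK- (07/1) VZV strains; virus input 100 PFU; EC50 as concentration giving 50% plaque reduction.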

[12] = Cytotoxicity against HEL cells assessed as cell growth after 7 days; type: cell-based; settings: human
[13] = test system: Human betaherpesvirus 5; experiment: Antiviral activity against human cytomegalovirus AD169 in HEL cells assessed as reduction of plaque formation after 7 days; type: functional, organism-based; settings: Human betaherpesvirus 5, AD169, HEL, 168 h
In short: (§2)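 Confluent HEL fibroblasts infected with HCMV (Davis or AD-169) at 100 PFU per well; after 2 h adsorption, residual virus removed and medium with serial compound concentrations added (duplicate wells). Incubated 7 days; EC50 taken as concentration reducing plaque formation by 50%.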

[14] = test system: Mammalian orthoreovirus 1; experiment: Antiviral activity against reovirus1 virus in Vero cells assessed as reduction of virus plaque formation after 7 days; type: functional, organism-based; settings: Mammalian orthoreovirus 1, Vero, 168 h
[15] = test system: Human betaherpesvirus 5; experiment: Antiviral activity against human cytomegalovirus Davis in HEL cells assessed as reduction of plaque formation after 7days; type: functional, organism-based; settings: Human betaherpesvirus 5, Davis, 168 h; in short: as §2
[16] = test system: SW-620; experiment: Growth inhibition of SW620 cells after 72 hrs by MTT assay; type: functional, cell-based; settings: Homo sapiens, SW-620, 72 h; in short: as §1
[17] = test system: Sindbis virus; experiment: Antiviral activity against sindbis virus in Vero cells assessed as reduction of virus plaque formation after 7 days; type: functional, organism-based; settings: 168 h
[18] = test system: CCRF-CEM; experiment: Growth inhibition of human CEM cells after 72 hrs by MTT assay; type: functional, cell-based
[19] = Growth inhibition of human Molt4/C8 cells after 72 hrs by MTT assay; type: functional, cell-based; settings: MOLT-4, 72 h

| Compound | pIC50 [1] | pEC50 [2] | pIC50 [3] | pEC50 [4] | pIC50 [5] | pIC50 [6] | pEC50 [7] | pEC50 [8] | pIC50 [9] | MCC at 168 h [10] [µM] | pEC50 [11] | CC50 at 168 h [12] [µM] | pEC50 [13] | pEC50 [14] | pEC50 [15] | pIC50 [16] | pEC50 [17] | pIC50 [18] | pIC50 [19] |
| --- | --- | --- | --- | --- | --- | --- | --- | --- | --- | --- | --- | --- | --- | --- | --- | --- | --- | --- | --- |
| CC(O)(CF)Cc1cc(O)nc(O)n1 (stereo unspecified) | < 3.70 | < 3.70 | < 3.70 | < 3.71 | < 3.70 | < 3.70 | < 3.71 | < 4.00 | < 3.70 | > 100 | < 4.00 | > 100 | < 4.00 | < 3.71 | < 4.00 | < 3.70 | < 3.71 | < 3.70 | < 3.70 |
| COc1nc(OC)c(Br)c(C(Br)Br)n1 | 6.00 | < 4.40 | 5.06 | 4.40 | 5.70 | 5.22 | < 4.40 | 5.06 | 5.70 | 100 | 4.98 | 1.7 | < 4.70 | < 4.40 | < 4.70 | 6.40 | 4.40 | 5.15 | 5.07 |
| CC(O)(Cc1cc(O)nc(O)n1)C(F)(F)F (stereo unspecified) | < 4.00 | < 3.70 | < 3.30 | < 3.70 | < 4.00 | < 4.00 | < 3.70 | < 4.00 | < 4.00 | > 100 | < 4.00 | > 100 | < 4.00 | < 3.70 | < 4.00 | < 4.00 | < 3.70 | < 3.30 | < 3.30 |
| COc1cc(CC(C)(CF)OC(C)=O)nc(OC)n1 (stereo unspecified) | 4.93 | < 3.83 | 4.66 | < 4.54 | 4.41 | 4.74 | < 4.54 | 5.09 | 4.75 | 73.5 | 5.13 | 50 | < 4.83 | < 4.54 | < 4.83 | 4.52 | < 4.54 | 4.69 | 4.32 |
| COc1cc(/C=C(\O)C(F)(F)C(F)(F)F)nc(OC)n1 | 4.58 | < 4.00 | 4.10 | < 4.00 | ≤ 4.00 | 4.12 | < 4.00 | < 4.00 | 4.26 | > 100 | < 4.00 | ≥ 60 | < 4.00 | < 4.00 | < 4.00 | 4.35 | < 4.00 | 5.01 | 4.37 |
| COc1cc(CC(C)(O)c2ccc(F)cc2)nc(OC)n1 (stereo unspecified) | < 4.00 | 4.40 | < 3.70 | 3.92 | < 4.00 | < 4.00 | 3.92 | < 4.00 | < 4.00 | > 100 | < 4.00 | > 100 | < 4.00 | 3.70 | 4.23 | < 4.00 | < 3.70 | < 3.70 | < 3.70 |
| COc1cc(/C=C(/O)c2ccc(F)cc2)nc(OC)n1 | < 4.00 | 4.62 | < 3.70 | < 3.70 | < 4.00 | ≤ 4.00 | < 3.70 | < 4.00 | < 4.00 | > 100 | < 4.70 | > 100 | < 4.00 | < 3.70 | 4.42 | ≤ 4.00 | 3.70 | 3.72 | < 3.70 |
| O=c1[nH]c(=O)n([C@H]2C[C@H](O)[C@@H](CO)O2)cc1/C=C/Br [BRIVUDINE] | – | < 3.60 | – | < 3.60 | – | – | < 3.60 | 7.85 | – | ≥ 1200 | 3.77 | 408 | – | < 3.60 | – | – | < 3.60 | – | – |
| COc1cc(CC(C)(O)C(F)(F)F)nc(OC)n1 (stereo unspecified) | < 3.70 | < 3.70 | < 3.70 | < 3.70 | < 3.70 | < 3.70 | < 3.70 | < 4.00 | < 3.70 | > 100 | < 4.00 | > 100 | < 4.00 | < 3.70 | < 4.00 | < 3.70 | < 3.70 | < 3.70 | < 3.70 |
| COc1nc(C)c(-c2ccccc2)c(OC)n1 | 4.05 | < 4.40 | 4.11 | < 4.40 | < 4.00 | < 4.00 | 4.40 | < 4.70 | < 4.00 | 100 | < 4.70 | 34 | < 4.70 | < 4.40 | < 4.70 | < 4.00 | < 4.40 | 4.37 | 4.15 |
| COc1cc(/C=C(\C)c2ccc(F)cc2)nc(OC)n1 | 4.77 | < 4.40 | < 3.70 | < 4.40 | < 4.00 | 4.80 | 4.40 | < 4.70 | 4.70 | 100 | < 4.70 | 88 | < 4.70 | < 4.40 | < 4.70 | 4.25 | < 4.40 | 4.13 | < 3.70 |
| COc1cc(CC(C)(O)CF)nc(OC)n1 (stereo unspecified) | < 3.70 | < 3.70 | < 3.70 | < 3.70 | < 3.70 | < 3.70 | < 3.70 | < 4.00 | < 3.70 | > 100 | < 4.00 | > 100 | < 4.00 | < 3.70 | < 4.00 | < 3.70 | < 3.70 | < 3.70 | < 3.70 |
| COc1cc(/C=C(/O)C(F)(F)F)nc(OC)n1 | < 3.70 | < 3.70 | < 3.70 | < 4.00 | < 3.70 | < 3.70 | < 4.00 | < 4.00 | < 3.70 | > 100 | < 4.00 | > 100 | < 4.10 | < 4.00 | < 4.00 | < 3.70 | < 4.00 | < 3.70 | 4.10 |
| Nc1ccn(C[C@@H](CO)OCP(=O)(O)O)c(=O)n1 [CIDOFOVIR] | – | – | – | – | – | – | – | – | – | ≥ 1270 | – | 51 | 6.39 | – | 6.39 | – | – | – | – |
| NC(=O)c1ncn([C@@H]2O[C@H](CO)[C@@H](O)[C@H]2O)n1 [RIBAVIRIN] | – | 3.82 | – | 3.82 | – | – | 3.82 | – | – | – | – | – | – | 3.60 | – | – | 4.30 | – | – |
| COc1cc(CC(C)(O)Cc2ccccc2F)nc(OC)n1 (stereo unspecified) | < 3.70 | < 3.70 | < 3.70 | < 3.89 | < 3.70 | < 3.70 | < 3.89 | < 4.00 | < 3.70 | ≥ 100 | < 4.00 | > 100 | < 4.00 | < 3.89 | < 4.00 | < 3.70 | < 3.89 | 3.81 | 4.10 |
| Nc1ncnc2c1ncn2C[C@H](O)CO [(S)-DHPA] | – | < 3.60 | – | < 3.60 | – | – | < 3.60 | – | – | – | – | – | – | < 3.60 | – | – | < 3.60 | – | – |
| Nc1nc2c(ncn2COC(CO)CO)c(=O)[nH]1 [GANCICLOVIR] | – | – | – | – | – | – | – | – | – | > 1580 | – | 172 | 5.32 | – | 5.89 | – | – | – | – |
| Nc1nc2c(ncn2COCCO)c(=O)[nH]1 [ACYCLOVIR] | – | – | – | – | – | – | – | – | – | > 1780 | – | 649 | – | – | – | – | – | – | – |

Source: ChEMBL document CHEMBL1145384, “Novel C-6 fluorinated acyclic side chain pyrimidine derivatives: synthesis, (1)H and (13)C NMR conformational studies, and antiviral and cytostatic evaluations” (J Med Chem, 2007)
